Reference: ChEMBL document CHEMBL1137781, “Synthesis and preclinical evaluation of novel PET probes for P-glycoprotein function and expression” (J Med Chem, 2009)

Columns and labels:
Cerebellum [1] = assay: Biodistribution in Wistar rat cerebellum at 38+/-8 MBq, iv after 80 mins; assay type: ADME, organism-based; details: in vivo
Bone [2] = assay: Biodistribution in Wistar rat bone at 38+/-8 MBq, iv after 80 mins; assay type: ADME, organism-based, Bone element; details: in vivo
[3] = Biodistribution in 50 mg/kg cyclosporin A pretreated Wistar rat fat at 49+/-11 MBq, iv after 80 mins; assay type: ADME, organism-based, Adipose tissue; design: dose 50 mg/kg, route intravenous; details: in vivo
Procedure, shortened: (§1)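 Male Wistar rats pretreated via tail vein with saline or cyclosporin A (50 mg/kg, commercial solution), then given the [11C] tracer via penile vein. After microPET scanning the anesthetized rats were killed. Tissues were excised and weighed, and blood was centrifuged into plasma and cells. γ counting with decay correction. Results as SUV (tissue MBq/g × body weight/injected dose).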

[4] = Biodistribution in Wistar rat medulla at 38+/-8 MBq, iv after 80 mins; assay type: ADME, organism-based, Medulla of organ; details: in vivo
Procedure, shortened: (§2)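 Male Wistar rats (12 h light/dark, chow ad libitum) were fitted with a femoral arterial cannula under isoflurane. They were pretreated via tail vein with saline, cyclosporin A (50 mg/kg), or nonradioactive tracer compound (15 mg/kg; 10 mg/mL in saline with 35% ethanol). The 11C tracer was then given via penile vein, followed by 76 min microPET. Animals were then terminated; excised tissues were weighed and gamma-counted with decay correction. Values are SUVs (tissue MBq/g × body weight g / injected MBq).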

Striatum [5] = assay: Biodistribution in Wistar rat striatum at 38+/-8 MBq, iv after 80 mins; assay type: ADME, organism-based; details: in vivo
Duodenum [6] = assay: Biodistribution in Wistar rat duodenum at 38+/-8 MBq, iv after 80 mins; assay type: ADME, organism-based; details: in vivo; procedure, shortened: as §2
[7] = Biodistribution in 50 mg/kg cyclosporin A pretreated Wistar rat cingulate cortex at 49+/-11 MBq, iv after 80 mins; assay type: ADME, organism-based; design: dose 50 mg/kg, route intravenous; details: in vivo; procedure, shortened: as §1
[8] = Biodistribution in Wistar rat entorhinal cortex at 38+/-8 MBq, iv after 80 mins; assay type: ADME, organism-based; details: in vivo; procedure, shortened: as §2
Liver [9] = assay: Biodistribution in Wistar rat liver at 38+/-8 MBq, iv after 80 mins; assay type: ADME, organism-based; details: in vivo; procedure, shortened: as §2
[10] = Biodistribution in 50 mg/kg cyclosporin A pretreated Wistar rat red blood cells at 49+/-11 MBq, iv after 80 mins; assay type: ADME, organism-based, Erythrocyte; design: dose 50 mg/kg, route intravenous; details: in vivo
[11] = Biodistribution in 50 mg/kg cyclosporin A pretreated Wistar rat amygdala at 49+/-11 MBq, iv after 80 mins; assay type: ADME, organism-based; design: dose 50 mg/kg, route intravenous; details: in vivo
Procedure, shortened: (§3)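 Male Wistar rats pretreated with saline or cyclosporin A (50 mg/kg) via tail vein, then given the [11C] tracer via penile vein. Tissues excised after scanning and weighed. γ counting with decay correction. Results as SUV normalized to body weight and injected dose.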

Rattus norvegicus [12] = assay: AUC in Wistar rat at 38+/-8 MBq, iv; assay type: ADME, organism-based, Plasma; details: in vivo
Procedure, shortened: (§4)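 Male Wistar rats with a femoral arterial cannula placed under isoflurane. Saline or cyclosporin A (50 mg/kg, commercial solution) given via tail vein, then the [11C] tracer via penile vein. Dynamic microPET over the brain for 76 min, with 14 arterial samples to 60 min. Plasma counted in a γ counter. AUC of whole-brain or plasma SUV over 0-60 min.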

Striatum [13] = assay: Biodistribution in 50 mg/kg cyclosporin A pretreated Wistar rat striatum at 49+/-11 MBq, iv after 80 mins; assay type: ADME, organism-based; design: dose 50 mg/kg, route intravenous; details: in vivo
Hippocampus [14] = assay: Biodistribution in Wistar rat hippocampus at 38+/-8 MBq, iv after 80 mins; assay type: ADME, organism-based; details: in vivo; procedure, shortened: as §2
[15] = Biodistribution in 50 mg/kg cyclosporin A pretreated Wistar rat trachea at 49+/-11 MBq, iv after 80 mins; assay type: ADME, organism-based; design: dose 50 mg/kg, route intravenous; details: in vivo
Heart [16] = assay: Biodistribution in Wistar rat heart at 38+/-8 MBq, iv after 80 mins; assay type: ADME, organism-based; details: in vivo; procedure, shortened: as §2
[17] = Biodistribution in Wistar rat fat at 38+/-8 MBq, iv after 80 mins; assay type: ADME, organism-based, Adipose tissue; details: in vivo; procedure, shortened: as §2
Plasma [18] = assay: Biodistribution in Wistar rat plasma at 38+/-8 MBq, iv after 60 mins; assay type: ADME, organism-based; details: in vivo, 1 h
Rattus norvegicus [19] = assay: AUC in 50 mg/kg cyclosporin A pretreated Wistar rat at 49+/-11 MBq, iv; assay type: ADME, organism-based, Plasma; design: dose 50 mg/kg, route intravenous; details: in vivo; procedure, shortened: as §4
[20] = Biodistribution in 50 mg/kg cyclosporin A pretreated Wistar rat parietal/temporal/occipital cortex at 49+/-11 MBq, iv after 80 mins; assay type: ADME, organism-based; design: dose 50 mg/kg, route intravenous; details: in vivo
Kidney [21] = assay: Biodistribution in 50 mg/kg cyclosporin A pretreated Wistar rat kidney at 49+/-11 MBq, iv after 80 mins; assay type: ADME, organism-based; design: dose 50 mg/kg, route intravenous; details: in vivo
[22] = Biodistribution in Wistar rat parietal/temporal/occipital cortex at 38+/-8 MBq, iv after 80 mins; assay type: ADME, organism-based; details: in vivo; procedure, shortened: as §2
[23] = Biodistribution in Wistar rat frontal cortex at 38+/-8 MBq, iv after 80 mins; assay type: ADME, organism-based; details: in vivo; procedure, shortened: as §2
[24] = Biodistribution in 50 mg/kg cyclosporin A pretreated Wistar rat frontal cortex at 49+/-11 MBq, iv after 80 mins; assay type: ADME, organism-based; design: dose 50 mg/kg, route intravenous; details: in vivo
[25] = Biodistribution in Wistar rat bulbus olfactorius at 38+/-8 MBq, iv after 80 mins; assay type: ADME, organism-based, Olfactory bulb; details: in vivo
Colon [26] = assay: Biodistribution in Wistar rat colon at 38+/-8 MBq, iv after 80 mins; assay type: ADME, organism-based; details: in vivo; procedure, shortened: as §2
Heart [27] = assay: Biodistribution in 50 mg/kg cyclosporin A pretreated Wistar rat heart at 49+/-11 MBq, iv after 80 mins; assay type: ADME, organism-based; design: dose 50 mg/kg, route intravenous; details: in vivo
[28] = Biodistribution in Wistar rat red blood cells at 38+/-8 MBq, iv after 80 mins; assay type: ADME, organism-based, Erythrocyte; details: in vivo
Liver [29] = assay: Biodistribution in 50 mg/kg cyclosporin A pretreated Wistar rat liver at 49+/-11 MBq, iv after 80 mins; assay type: ADME, organism-based; design: dose 50 mg/kg, route intravenous; details: in vivo
Plasma [30] = assay: Biodistribution in Wistar rat plasma at 38+/-8 MBq, iv after 80 mins; assay type: ADME, organism-based; details: in vivo
Procedure, shortened: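 Male Wistar rats under isoflurane were given tracer via the penile vein after tail-vein pretreatment with saline or drug. At the end of a 76 min microPET scan the anesthetized animals were terminated. Blood was collected and centrifuged 5 min at 1000g for plasma. Plasma was weighed, γ-counted with decay correction and expressed as SUV (tissue MBq/g × body weight/injected dose).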

Ileum [31] = assay: Biodistribution in Wistar rat ileum at 38+/-8 MBq, iv after 80 mins; assay type: ADME, organism-based; details: in vivo; procedure, shortened: as §2
[32] = Biodistribution in 50 mg/kg cyclosporin A pretreated Wistar rat entorhinal cortex at 49+/-11 MBq, iv after 80 mins; assay type: ADME, organism-based; design: dose 50 mg/kg, route intravenous; details: in vivo; procedure, shortened: as §1
Plasma [33] = assay: Biodistribution in 50 mg/kg cyclosporin A pretreated Wistar rat plasma at 49+/-11 MBq, iv after 80 mins; assay type: ADME, organism-based; design: dose 50 mg/kg, route intravenous; details: in vivo
Colon [34] = assay: Biodistribution in 50 mg/kg cyclosporin A pretreated Wistar rat colon at 49+/-11 MBq, iv after 80 mins; assay type: ADME, organism-based; design: dose 50 mg/kg, route intravenous; details: in vivo; procedure, shortened: as §1
[35] = Biodistribution in Wistar rat amygdala at 38+/-8 MBq, iv after 80 mins; assay type: ADME, organism-based; details: in vivo
Kidney [36] = assay: Biodistribution in Wistar rat kidney at 38+/-8 MBq, iv after 80 mins; assay type: ADME, organism-based; details: in vivo; procedure, shortened: as §2
Muscle tissue [37] = assay: Biodistribution in 50 mg/kg cyclosporin A pretreated Wistar rat muscle at 49+/-11 MBq, iv after 80 mins; assay type: ADME, organism-based; design: dose 50 mg/kg, route intravenous; details: in vivo
Ileum [38] = assay: Biodistribution in 50 mg/kg cyclosporin A pretreated Wistar rat ileum at 49+/-11 MBq, iv after 80 mins; assay type: ADME, organism-based; design: dose 50 mg/kg, route intravenous; details: in vivo
Spleen = assay: Biodistribution in Wistar rat spleen at 38+/-8 MBq, iv after 80 mins; assay type: ADME, organism-based; details: in vivo
Cerebellum [39] = assay: Biodistribution in 50 mg/kg cyclosporin A pretreated Wistar rat cerebellum at 49+/-11 MBq, iv after 80 mins; assay type: ADME, organism-based; design: dose 50 mg/kg, route intravenous; details: in vivo; procedure, shortened: as §1
Muscle tissue [40] = assay: Biodistribution in Wistar rat muscle at 38+/-8 MBq, iv after 80 mins; assay type: ADME, organism-based; details: in vivo; procedure, shortened: as §2
Pons [41] = assay: Biodistribution in 50 mg/kg cyclosporin A pretreated Wistar rat pons at 49+/-11 MBq, iv after 80 mins; assay type: ADME, organism-based; design: dose 50 mg/kg, route intravenous; details: in vivo
[42] = Biodistribution in 50 mg/kg cyclosporin A pretreated Wistar rat bulbus olfactorius at 49+/-11 MBq, iv after 80 mins; assay type: ADME, organism-based, Olfactory bulb; design: dose 50 mg/kg, route intravenous; details: in vivo; procedure, shortened: as §1
Hippocampus [43] = assay: Biodistribution in 50 mg/kg cyclosporin A pretreated Wistar rat hippocampus at 49+/-11 MBq, iv after 80 mins; assay type: ADME, organism-based; design: dose 50 mg/kg, route intravenous; details: in vivo
Pancreas = assay: Biodistribution in Wistar rat pancreas at 38+/-8 MBq, iv after 80 mins; assay type: ADME, organism-based; details: in vivo; procedure, shortened: as §2
[44] = Biodistribution in Wistar rat cingulate cortex at 38+/-8 MBq, iv after 80 mins; assay type: ADME, organism-based; details: in vivo; procedure, shortened: as §2
[45] = Biodistribution in Wistar rat trachea at 38+/-8 MBq, iv after 80 mins; assay type: ADME, organism-based; details: in vivo
[46] = Biodistribution in 50 mg/kg cyclosporin A pretreated Wistar rat medulla at 49+/-11 MBq, iv after 80 mins; assay type: ADME, organism-based, Medulla of organ; design: dose 50 mg/kg, route intravenous; details: in vivo
Pons [47] = assay: Biodistribution in Wistar rat pons at 38+/-8 MBq, iv after 80 mins; assay type: ADME, organism-based; details: in vivo
Bone [48] = assay: Biodistribution in 50 mg/kg cyclosporin A pretreated Wistar rat bone at 49+/-11 MBq, iv after 80 mins; assay type: ADME, organism-based, Bone element; design: dose 50 mg/kg, route intravenous; details: in vivo; procedure, shortened: as §3
Lung = assay: Biodistribution in 50 mg/kg cyclosporin A pretreated Wistar rat lung at 49+/-11 MBq, iv after 80 mins; assay type: ADME, organism-based; design: dose 50 mg/kg, route intravenous; details: in vivo
Duodenum [49] = assay: Biodistribution in 50 mg/kg cyclosporin A pretreated Wistar rat duodenum at 49+/-11 MBq, iv after 80 mins; assay type: ADME, organism-based; design: dose 50 mg/kg, route intravenous; details: in vivo; procedure, shortened: as §1

SUV (Cerebellum [1]): 0.052 | SUV (Bone [2]): 0.25 | SUV [3]: 0.5 | SUV [4]: 0.044 | SUV (Striatum [5]): 0.038 | SUV (Duodenum [6]): 0.78 | SUV [7]: 0.5 | SUV [8]: 0.027 | SUV (Liver [9]): 1.23 | SUV [10]: 0.07 | SUV [11]: 0.62 | AUC (Rattus norvegicus [12]): 100% | SUV (Striatum [13]): 0.55 | SUV (Hippocampus [14]): 0.036 | SUV [15]: 0.46 | SUV (Heart [16]): 0.24 | SUV [17]: 0.38 | SUV (Plasma [18]): 0.18 | AUC (Rattus norvegicus [19]): 110% | SUV [20]: 0.64 | SUV (Kidney [21]): 1.07 | SUV [22]: 0.036 | SUV [23]: 0.031 | SUV [24]: 0.52 | SUV [25]: 0.038 | SUV (Colon [26]): 0.32 | SUV (Heart [27]): 0.3 | SUV [28]: 0.06 | SUV (Liver [29]): 1.84 | SUV (Plasma [30]): 0.13 | SUV (Ileum [31]): 0.49 | SUV [32]: 0.59 | SUV (Plasma [33]): 0.17 | SUV (Colon [34]): 0.4 | SUV [35]: 0.034 | SUV (Kidney [36]): 0.61 | SUV (Muscle tissue [37]): 0.37 | SUV (Ileum [38]): 0.56 | SUV (Spleen): 0.93 | SUV (Cerebellum [39]): 0.6 | SUV (Muscle tissue [40]): 0.29 | SUV (Pons [41]): 0.68 | SUV [42]: 0.57 | SUV (Hippocampus [43]): 0.54 | SUV (Pancreas): 0.82 | SUV [44]: 0.027 | SUV [45]: 0.35 | SUV [46]: 0.67 | SUV (Pons [47]): 0.034 | SUV (Bone [48]): 0.38 | SUV (Lung): 1.95 | SUV (Duodenum [49]): 0.63
SMILES: COc1ccc(CCN([11CH3])CCCC(C#N)(c2ccc(OC)c(OC)c2)C(C)C)cc1OC (configuration not stated)
